Experimental data: article PMC7059817 (Biomolecules & Therapeutics, 2019)

How the values were obtained:
[1] = biological target: Recombinant human Aβ1–42 peptide (Homo sapiens, UniProt P05067); test: Aβ1–42 aggregation assay; assay type: biochemical
Method in brief: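 Recombinant human Aβ1–42 (HFIP-treated) dissolved in DMSO, diluted into PBS (50 mM NaH2PO4, 100 mM NaCl, pH 7.40); final 20 μM Aβ1–42 with 5 μM ThT ± test compound at 10, 2, 0.4, 0.08 μM (from 10 mM DMSO stocks). Incubated 37°C for 24 h; ThT fluorescence read every 10 min, ex 460/em 508 nm. IC50 from concentration-response curves; mean ± SEM, 4 independent experiments.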

preformed Aβ1–42 fibrils [2] = biological target: T1, preformed Aβ1–42 fibrils (Homo sapiens, UniProt P05067); test: Aβ1–42 disaggregation assay; assay type: biochemical
Method in brief: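 Fibrils preformed by incubating 20 μM recombinant human Aβ1–42 with 5 μM ThT in PBS buffer (pH 7.40), 37°C, 24 h. Test compound then added at final 10, 2, 0.4, 0.08 μM, or DMSO control, and incubated a further 7 h at 37°C. ThT fluorescence read every 2.5 min (ex 460/em 508 nm). EC50 from curves of percent change in ThT intensity versus concentration. Four independent experiments, duplicate samples; mean ± SEM.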

preformed Aβ1–42 fibrils [3] = biological target: T1, preformed Aβ1–42 fibrils; test: Atomic force microscopy imaging of preformed Aβ1–42 fibrils; conditions: 25 μM fibrils with 25 μM amentoflavone, 1 h
Aβ1–42 fibrils = Aβ1–42 fibrils (Homo sapiens, UniProt P05067); test: SDS-PAGE electrophoresis and immunoblotting with anti-Aβ antibody 6E10; conditions: 25 μM fibrils with 25 μM amentoflavone, glutaraldehyde cross-linked
Sequence of Aβ1–42 fibrils (P05067 672-713): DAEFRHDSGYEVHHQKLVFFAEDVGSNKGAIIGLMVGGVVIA

T1 sequence (P05067 672-713): as above
Sequence of Recombinant human Aβ1–42 peptide (P05067 672-713): as above

| Structure (SMILES) | IC50 [1] | EC50 (preformed Aβ1–42 fibrils [2]) | Structural change of preformed Aβ1–42 fibrils (AFM) (preformed Aβ1–42 fibrils [3]) | Conversion of Aβ1–42 fibrils to oligomers and monomers (immunoblot) (Aβ1–42 fibrils) | Time to decline of ThT fluorescent intensity after addition (preformed Aβ1–42 fibrils [2]; concentration-dependent decline, preformed Aβ1–42 fibrils) | Time to lowering of ThT fluorescent intensity after the treatment (preformed Aβ1–42 fibrils [2]; concentration-dependent, preformed Aβ1–42 fibrils) |
| --- | --- | --- | --- | --- | --- | --- |
| COc1ccc(-c2cc(=O)c3c(O)cc(O)cc3o2)cc1-c1c(O)cc(O)c2c(=O)cc(-c3ccc(O)cc3)oc12 [Bilobetin, bilobetin] | 1.53 ± 0.2 µM | 2.45 ± 1.28 µM |  |  |  |  |
| O=c1cc(-c2ccc(O)c(-c3c(O)cc(O)c4c(=O)cc(-c5ccc(O)cc5)oc34)c2)oc2cc(O)cc(O)c12 [Amentoflavone, amentoflavone] | 0.26 ± 0.03 µM | 0.59 ± 0.19 µM | conformational changes of the fibrils into amorphous Aβ1–42 aggregates | did not increase the conversion of Aβ1–42 fibrils to oligomers and monomers | ≤ 30 min | ≤ 1 h |
| COc1cc(O)c2c(=O)cc(-c3ccc(O)c(-c4c(O)cc(O)c5c(=O)cc(-c6ccc(O)cc6)oc45)c3)oc2c1 [Sequoiaflavone] | 0.29 ± 0.01 µM | 2.04 ± 0.79 µM |  |  |  |  |
| COc1cc(O)c2c(=O)cc(-c3ccc(OC)c(-c4c(O)cc(O)c5c(=O)cc(-c6ccc(O)cc6)oc45)c3)oc2c1 [Ginkgetin, ginkgetin] | 4.92 ± 1.31 µM | 6.81 ± 4.08 µM |  |  |  |  |
| COc1cc(O)c2c(=O)cc(-c3ccc(O)cc3)oc2c1-c1cc(-c2cc(=O)c3c(O)cc(O)cc3o2)ccc1O [Sotetsuflavone, sotetsuflavone] | 8.7 ± 1.21 µM | > 10 µM |  |  |  |  |
| COc1ccc(-c2cc(=O)c3c(O)cc(O)c(-c4cc(-c5cc(=O)c6c(O)cc(O)cc6o5)ccc4OC)c3o2)cc1 [Isoginkgetin, isoginkgetin] | 1.8 ± 0.38 µM | > 10 µM |  |  |  |  |
